The source made the active and inactive calls. No cut-off for these calls is given here.
Key:
[1] = target: T1, M-phase inducer phosphatase 2 (Homo sapiens) (UniProt P30305); conditions: K562, 20 uM
T1 sequence (whole entry): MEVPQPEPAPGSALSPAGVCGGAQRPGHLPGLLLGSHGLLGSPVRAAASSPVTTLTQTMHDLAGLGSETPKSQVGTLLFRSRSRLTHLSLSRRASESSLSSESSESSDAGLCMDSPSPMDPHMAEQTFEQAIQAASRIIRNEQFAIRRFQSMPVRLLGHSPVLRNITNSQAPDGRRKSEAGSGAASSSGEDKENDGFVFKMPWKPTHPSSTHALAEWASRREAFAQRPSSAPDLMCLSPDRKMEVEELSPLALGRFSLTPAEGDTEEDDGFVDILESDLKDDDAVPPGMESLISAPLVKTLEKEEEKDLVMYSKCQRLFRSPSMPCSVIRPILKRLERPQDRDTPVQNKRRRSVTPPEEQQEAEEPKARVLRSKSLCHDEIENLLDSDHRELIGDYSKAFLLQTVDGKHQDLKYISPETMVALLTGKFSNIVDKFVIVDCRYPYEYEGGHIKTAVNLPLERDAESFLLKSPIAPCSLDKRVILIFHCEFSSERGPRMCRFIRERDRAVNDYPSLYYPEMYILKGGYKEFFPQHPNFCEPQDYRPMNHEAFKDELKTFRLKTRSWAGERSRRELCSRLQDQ

K562 [2] = assay: Increase of ROS level in human K562 cells expressing Cdc25A-C using H2DCFDA at 20 uM after 30 mins by flow cytometry in presence of DTT; type: functional, cell-based
MCF7 [3] = assay: Cell cycle arrest in human MCF7 cells assessed as accumulation at G2/M phase at 20 uM after 24 hrs by propidium iodide staining-based flow cytometry (reference value: 9.4 +/- 0.04%); type: functional
MCF7 [4] = assay: Cell cycle arrest in human MCF7 cells assessed as accumulation at G1 phase at 20 uM after 24 hrs by propidium iodide staining-based flow cytometry (reference value: 81.3 +/- 0.01%); type: functional
[5] = target: T1, M-phase inducer phosphatase 2 (Homo sapiens); assay: Reversible inhibition of recombinant phosphatase activity of Cdc25B catalytic domain expressed in Escherichia coli BL21(DE3) assessed as residual activity of enzyme measured after 10 fold dilution at 100 uM preincubated for 20 mins
Summary of the method: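 Cdc25B (0.5 μg) preincubated 20 min at room temperature with 100 μM inhibitor or DMSO vehicle, then diluted 10-fold. Residual phosphatase activity was read after adding OMFP substrate and expressed as percent of the untreated control. Mean ± SD of three determinations.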

[6] = target: T2, M-phase inducer phosphatase 1 (Homo sapiens) (UniProt P30304); assay: (§1) Inhibition of recombinant phosphatase activity of Cdc25A catalytic domain expressed in Escherichia coli BL21(DE3) using OMFP as substrate at 100 uM after 15 mins by fluorimetric assay
T2 sequence (whole entry): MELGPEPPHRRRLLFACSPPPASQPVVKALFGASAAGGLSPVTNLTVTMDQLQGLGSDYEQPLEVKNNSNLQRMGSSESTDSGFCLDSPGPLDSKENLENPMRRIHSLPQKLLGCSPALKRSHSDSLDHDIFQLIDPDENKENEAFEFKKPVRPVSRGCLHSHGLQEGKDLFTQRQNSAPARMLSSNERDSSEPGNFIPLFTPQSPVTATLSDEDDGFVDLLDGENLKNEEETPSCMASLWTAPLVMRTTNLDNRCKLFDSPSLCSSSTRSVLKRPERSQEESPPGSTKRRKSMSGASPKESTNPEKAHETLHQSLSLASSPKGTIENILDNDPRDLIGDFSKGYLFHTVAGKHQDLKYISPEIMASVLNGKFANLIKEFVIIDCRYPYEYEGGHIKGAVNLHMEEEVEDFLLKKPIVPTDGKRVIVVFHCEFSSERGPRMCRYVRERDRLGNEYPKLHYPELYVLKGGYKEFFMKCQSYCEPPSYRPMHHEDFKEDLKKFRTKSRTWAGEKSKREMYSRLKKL

[7] = target: T1, M-phase inducer phosphatase 2 (Homo sapiens); assay: (§2) Inhibition of recombinant phosphatase activity of Cdc25B catalytic domain expressed in Escherichia coli BL21(DE3) using OMFP as substrate at 100 uM after 15 mins by fluorimetric assay
PC-3 [8] = assay: Increase of ROS level in human PC3 cells expressing Cdc25A-C using H2DCFDA at 20 uM after 30 mins by flow cytometry in presence of DTT; type: functional, cell-based
[9] = target: T1, M-phase inducer phosphatase 2 (Homo sapiens); conditions: 400 uM
MCF7 [10] = assay: Growth inhibition against human MCF7 cells expressing Cdc25A-C assessed as cell viability at 20 uM after 72 hrs by MTS assay; type: functional, cell-based
Summary of the method: (§3)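 MCF-7 breast, PC-3 prostate and K562 leukaemia cells treated 72 h with inhibitor or DMSO vehicle control, then cell viability measured. Values are mean ± SD of three experiments; significance by Student's t test, p ≤ 0.05.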

[11] = target: T3, M-phase inducer phosphatase 3 (Homo sapiens) (UniProt P30307); assay: (§4) Inhibition of recombinant phosphatase activity of Cdc25C catalytic domain expressed in Escherichia coli BL21(DE3) using OMFP as substrate at 100 uM after 15 mins by fluorimetric assay
T3 sequence (whole entry): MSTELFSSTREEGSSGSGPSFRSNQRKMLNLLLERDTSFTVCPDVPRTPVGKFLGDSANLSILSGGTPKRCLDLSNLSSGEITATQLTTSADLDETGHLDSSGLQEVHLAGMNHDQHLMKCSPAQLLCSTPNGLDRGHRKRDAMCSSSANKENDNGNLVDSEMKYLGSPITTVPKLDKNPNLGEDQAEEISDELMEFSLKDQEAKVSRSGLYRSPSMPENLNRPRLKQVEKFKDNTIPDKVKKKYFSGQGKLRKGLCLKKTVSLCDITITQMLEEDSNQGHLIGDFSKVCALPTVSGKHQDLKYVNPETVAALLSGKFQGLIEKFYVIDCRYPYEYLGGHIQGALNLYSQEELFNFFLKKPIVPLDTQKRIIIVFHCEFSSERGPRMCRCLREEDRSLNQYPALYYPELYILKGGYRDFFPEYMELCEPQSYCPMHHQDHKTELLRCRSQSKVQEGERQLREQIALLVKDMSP

K562 [12] = assay: Increase of ROS level in human K562 cells expressing Cdc25A-C using H2DCFDA at 20 uM after 30 mins by flow cytometry; type: functional, cell-based
PC-3 [13] = assay: Increase of ROS level in human PC3 cells expressing Cdc25A-C using H2DCFDA at 20 uM after 30 mins by flow cytometry; type: functional, cell-based
MCF7 [14] = assay: Cell cycle arrest in human MCF7 cells assessed as accumulation at G1 phase at 20 uM after 48 hrs by propidium iodide staining-based flow cytometry (reference value: 64.5 +/- 0.02%); type: functional
MCF7 [15] = assay: Cell cycle arrest in human MCF7 cells assessed as accumulation at S phase at 20 uM after 48 hrs by propidium iodide staining-based flow cytometry (reference value: 14.5 +/- 0.01%); type: functional
K562 [16] = assay: Growth inhibition against human K562 cells expressing Cdc25A-C assessed as cell viability at 20 uM after 72 hrs by MTS assay; type: functional, cell-based
Summary of the method: as §3

MCF7 [17] = assay: Cell cycle arrest in human MCF7 cells assessed as accumulation at G2/M phase at 20 uM after 48 hrs by propidium iodide staining-based flow cytometry (reference value: 21 +/- 0.04%); type: functional
PC-3 [18] = assay: Growth inhibition against human PC3 cells expressing Cdc25A-C assessed as cell viability at 20 uM after 72 hrs by MTS assay; type: functional, cell-based
Summary of the method: as §3

[19] = target: T1, M-phase inducer phosphatase 2 (Homo sapiens); assay: (§5) Inhibition of recombinant phosphatase activity of Cdc25B catalytic domain expressed in Escherichia coli BL21(DE3) using OMFP as substrate by spectrofluorimetric analysis
MCF7 [20] = assay: Cell cycle arrest in human MCF7 cells assessed as accumulation at S phase at 20 uM after 24 hrs by propidium iodide staining-based flow cytometry (reference value: 9.35%); type: functional
K562 [21] = assay: Growth inhibition against human K562 cells expressing Cdc25A-C assessed as cell viability at 400 uM after 72 hrs by MTS assay; type: functional, cell-based
Summary of the method: as §3

[22] = target: T1, M-phase inducer phosphatase 2 (Homo sapiens); assay: Inhibition of Cdc25B in human K562 cells assessed as increase in Cdk1 phosphorylation at 400 uM after 24 hrs by Western blot analysis; type: cell-based
Summary of the method: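 K562 cells treated 24 h with inhibitor or DMSO vehicle, lysed, and Western blotted with anti-phospho-Cdk1 (Y15) antibody; total Cdk1 detected as loading control.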

MCF7 [23] = assay: Cell cycle arrest in human MCF7 cells assessed as accumulation at G1 phase at 400 uM after 24 hrs by propidium iodide staining-based flow cytometry (reference value: 81.3 +/- 0.01%); type: functional
[24] = target: T4, M-phase inducer phosphatase 1 (Homo sapiens, UniProt P30304); assay: Inhibition of recombinant phosphatase activity of Cdc25A catalytic domain expressed in Escherichia coli BL21(DE3) using OMFP as substrate by spectrofluorimetric analysis
T4 sequence (P30304 whole entry): T2 sequence (whole entry)
Summary of the method: (§6)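 Purified recombinant Cdc25A catalytic domain; phosphatase activity measured as OMFP hydrolysis versus inhibitor concentration to derive IC50, with Ki calculated from kinetic measurements. Results are averages ± SD of three determinations.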

MCF7 [25] = assay: Cell cycle arrest in human MCF7 cells assessed as accumulation at S phase at 400 uM after 24 hrs by propidium iodide staining-based flow cytometry (reference value: 9.35%); type: functional
PC-3 [26] = assay: Growth inhibition against human PC3 cells expressing Cdc25A-C assessed as cell viability at 400 uM after 72 hrs by MTS assay; type: functional, cell-based
Summary of the method: as §3

MCF7 [27] = assay: Cell cycle arrest in human MCF7 cells assessed as accumulation at G1 phase at 400 uM after 48 hrs by propidium iodide staining-based flow cytometry (reference value: 64.5 +/- 0.02%); type: functional
MCF7 [28] = assay: Growth inhibition against human MCF7 cells expressing Cdc25A-C assessed as cell viability at 400 uM after 72 hrs by MTS assay; type: functional, cell-based
Summary of the method: as §3

[29] = target: T4, M-phase inducer phosphatase 1; assay: Inhibition of recombinant phosphatase activity of Cdc25A catalytic domain expressed in Escherichia coli BL21(DE3) using OMFP as substrate by Lineweaver-Burk plot analysis
Summary of the method: as §6

MCF7 [30] = assay: Cell cycle arrest in human MCF7 cells assessed as accumulation at G2/M phase at 400 uM after 48 hrs by propidium iodide staining-based flow cytometry (reference value: 21 +/- 0.04%); type: functional
MCF7 [31] = assay: Cell cycle arrest in human MCF7 cells assessed as accumulation at S phase at 400 uM after 48 hrs by propidium iodide staining-based flow cytometry (reference value: 14.5 +/- 0.01%); type: functional
[32] = target: T5, M-phase inducer phosphatase 2 (Homo sapiens, UniProt P30305); assay: Competitive inhibition of recombinant phosphatase activity of Cdc25B catalytic domain expressed in Escherichia coli BL21(DE3) using OMFP as substrate by Lineweaver-Burk plot analysis
T5 sequence (P30305 whole entry): T1 sequence (whole entry)

[33] = target: T5, M-phase inducer phosphatase 2; assay: as §5
MCF7 [34] = assay: Cell cycle arrest in human MCF7 cells assessed as accumulation at G2/M phase at 400 uM after 24 hrs by propidium iodide staining-based flow cytometry (reference value: 9.4 +/- 0.04%); type: functional
[35] = target: T1, M-phase inducer phosphatase 2 (Homo sapiens); assay: Reversible inhibition of recombinant phosphatase activity of Cdc25B catalytic domain expressed in Escherichia coli BL21(DE3) assessed as residual activity of enzyme measured after 10 fold dilution at 100 uM preincubated for 20 mins
[36] = target: M-phase inducer phosphatase 1 (Homo sapiens) (UniProt P30304); assay: as §1; remark: listed apart in the source
[37] = target: M-phase inducer phosphatase 2 (Homo sapiens) (UniProt P30305); assay: as §2; remark: listed apart in the source
[38] = target: M-phase inducer phosphatase 3 (Homo sapiens) (UniProt P30307); assay: as §4; remark: listed apart in the source

Row | Compound | inhibition [6] | inhibition [7] | inhibition [11] | inhibition [19] | growth inhibition (GI) (K562 [21]) | inhibition [22] | Activity (MCF7 [23]) | Activity (MCF7 [25]) | growth inhibition (GI) (PC-3 [26]) | Activity (MCF7 [27]) | growth inhibition (GI) (MCF7 [28]) | Activity (MCF7 [30]) | Activity (MCF7 [31]) | Activity (MCF7 [34]) | also measured
1 | O=C(O)CCc1c2ccc(=O)c(O)c-2oc2c(O)c(O)ccc12 | 100% | 99% | 99% | Dose-dependent effect |  |  |  |  |  |  |  |  |  |  | inhibition [1]: Active; Activity (K562 [2]): inactive; Activity (MCF7 [3]): 18.1%; Activity (MCF7 [4]): 68.8%; inhibition [5]: Active; Activity (PC-3 [8]): inactive; inhibition [9]: Active; growth inhibition (GI) (MCF7 [10]): Active; Activity (K562 [12]): Active; Activity (PC-3 [13]): Active; Activity (MCF7 [14]): 92.8%; Activity (MCF7 [15]): 2.6%; growth inhibition (GI) (K562 [16]): Active; Activity (MCF7 [17]): 4.6%; growth inhibition (GI) (PC-3 [18]): Active; Activity (MCF7 [20]): 13.1%
2 | O=S(=O)(O)c1ccc(-c2nnc(-c3ccccn3)nc2-c2ccc(S(=O)(=O)O)o2)o1 | 41% | 53% | 35% | Dose-dependent effect | Active | Active | 78.7% | 11.3% | Active | 95.4% | Active | 2.9% | 1.8% | 10% | IC50 [24]: 110 µM; Ki [29]: 139 µM; Ki [32]: 159 µM; IC50 [33]: 173 µM
3 | COc1ccc(Cc2ccc3nc(O)cc(C)c3c2)cc1S(=O)(=O)O | 46% | 41% | 55% | Dose-dependent effect | Active | Active | 91.1% | 3.3% | Active | 93.5% | Active | 3.3% | 3.2% | 5.6% | inhibition [35]: Active
4 | VANADATE |  |  |  |  |  |  |  |  |  |  |  |  |  |  | inhibition [36]: 77%; inhibition [37]: 91%; inhibition [38]: 90%
